System: MC38 tumors
Experiment: Transcriptional
Assay type: in vivo, mouse
Details: 2 mg/kg ip Q3D x3
Summary of the method: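 hCD137 C57BL/6J mice bearing sc MC38 tumors (1 x 10^6 cells) were randomized at about 240 mm3. Groups received vehicle, 15 mg/kg test compound or 15 mg/kg enantiomeric non-binding control iv, or 2 mg/kg anti-CD137 agonist antibody ip, Q3D for 3 doses. Tumors were harvested 1 hr after the last dose. RNA (100 ng/tumor) was profiled on the nCounter mouse PanCancer IO 360 panel, and FFPE sections were stained for mouse CD8 with HRP detection.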

B1: anti-CD137 agonist antibody: anti-CD137 agonist antibody, a commercially available urelumab analog (antibody, V domains shown)
VH: QVQLQQWGAGLLKPSETLSLTCAVYGGSFSGYYWSWIRQSPEKGLEWIGEINHGGYVTYNPSLESRVTISVDTSKNQFSLKLSSVTAADTAVYYCARDYGPGNYDWYFDLWGRGTLVTVSS
VL: EIVLTQSPATLSLSPGERATLSCRASQSVSSYLAWYQQKPGQAPRLLIYDASNRATGIPARFSGSGSGTDFTLTISSLEPEDFAVYYCQQRSNWPPALTFGGGTKVEIK
T cell infiltration of tumors, histological analysis (CD8 IHC): notably increased
